Apaf-1 inh = inhibitors of human Apaf-1 apoptosome | actives 0.71% (n = 330,000) | inhibition, % at 20 µM | reconstituted apoptosome caspase-3 activity, DEVD-Rh110 fluorescence; active = inhibition of at least 40% at 20 µM;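 also: plate controls were DMSO wells for no effect and DEVD-CHO caspase inhibitor wells for full effect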
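Assay system: Apoptosome proteins | Medium: pH 7.5 Hepes buffer with CHAPS, BSA, DTT | Also added: Cytochrome c and DEVD-Rh110 substrate | Times: 30 min plus 50 min, RT | Detection: Rhodamine 110 fluorescence at Ex 480/Em 540 nm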
PAFAH1B3 FP inh = PAFAH1B3 (human) inhibition. Q15102. recombinant PAFAH1B3, FP-rhodamine probe, fluorescence polarization. inhibition, % at 3.39 µM. actives 0.28% (n = 340,000). AID 492972;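 active = inhibition above the screen-wide average of all tested compounds plus 3 SD, cut at about 25% in these data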;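 also: 0% = enzyme with DMSO only and 100% = wells lacking PAFAH1B3 protein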
Target sequence (Q15102 whole entry, looked up): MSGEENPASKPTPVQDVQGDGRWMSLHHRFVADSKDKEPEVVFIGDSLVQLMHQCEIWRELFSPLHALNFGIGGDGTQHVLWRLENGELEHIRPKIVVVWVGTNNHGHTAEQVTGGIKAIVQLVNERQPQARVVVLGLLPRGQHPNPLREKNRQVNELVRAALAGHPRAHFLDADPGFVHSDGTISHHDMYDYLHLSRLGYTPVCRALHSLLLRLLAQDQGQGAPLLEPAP
PAFAH2 inh = PAFAH2 (human) inhibition; Q99487; recombinant PAFAH2, FP-rhodamine activity probe, fluorescence polarization; inhibition, % at 3.39 µM; actives 0.99% (n = 340,000); AID 492956;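 active = inhibition above the mean over all tested compounds plus 3 SD, cut at about 30% in these data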;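 also: inhibitors block probe labeling of enzyme so polarization drops; 0% = enzyme with DMSO and 100% = wells lacking PAFAH2 protein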
TDP2 inh = blocks human TDP2 phosphodiesterase activity. O95551. recombinant TDP2, T5PNP hydrolysis, p-nitrophenol absorbance 415 nm. inhibition, % at 12.8 µM. actives 0.34% (n = 370,000). AID 720702;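 active = inhibition above the mean of all tested compounds plus 3 SD, set per campaign, cut at about 25% in these data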;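 also: 0% = DMSO with enzyme and 100% = buffer with substrate but no TDP2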
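Test system: Human TDP2 enzyme | Reagent: 5 mM T5PNP | Compound dosing: 12.8 µM single point, 1% DMSO | Incubation: Enzyme reaction with compound for 2 h at 37 °C | Technique: p-Nitrophenol epi absorbance | Read-out: % inhibition relative to enzyme-containing and enzyme-free wells | Benchmarks: High control without enzyme, low control DMSO plus TDP2 | Replicates: Singlicate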
PAFAH1B2 inh = inhibitors of human PAFAH1B2 | P68402 | recombinant PAFAH1B2, FP-rhodamine activity probe, fluorescence polarization | inhibition, % at 3.39 µM | actives 1.2% (n = 340,000);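 active = inhibition above the mean of all tested compounds plus 3 SD, cut at about 24% in these data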;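 also: 0% = enzyme with DMSO and 100% = wells lacking PAFAH1B2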
Target sequence (P68402 whole entry, looked up): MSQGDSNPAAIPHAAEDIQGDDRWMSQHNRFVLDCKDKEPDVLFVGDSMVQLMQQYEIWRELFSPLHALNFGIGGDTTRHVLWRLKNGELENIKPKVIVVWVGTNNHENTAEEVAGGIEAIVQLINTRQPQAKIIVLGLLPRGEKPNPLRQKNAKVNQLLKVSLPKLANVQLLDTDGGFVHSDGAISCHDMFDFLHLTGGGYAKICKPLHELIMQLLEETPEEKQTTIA
* marks the source's active call; other numbers are inactive results; / = no result shown. Rows were chosen to be rich in hits. Some 2.3% of all compounds tested hit in one or more screens of this group.

SMILES | Apaf-1 inh | PAFAH1B3 FP inh | PAFAH2 inh | TDP2 inh | PAFAH1B2 inh
O=C(COC(=O)C12CC3CC(CC(Cl)(C3)C1)C2)N1CCCCC1 | 20 | 13 | 2 | -4 | 29*
N#Cc1ccccc1OCC(=O)NCCNC(=O)COc1ccccc1C#N | 3 | 2 | -1 | 4 | 0
CC[C@@H](CCCc1ccc(F)cc1)CN(Cc1ccc(OC)cc1)S(=O)(=O)c1ccc(C)cc1 | / | / | / | 7 | /
O=C(COC(=O)c1ccccc1C(=O)c1ccccc1)Nc1ccc(SC(F)F)cc1 | 11 | 1 | 51* | 3 | 1
C=CCN1[C@H](CC(C)C)COc2cccc(N3CCSCC3)c2S1(=O)=O | / | / | / | 6 | /
O=S(=O)(c1ccc2ccccc2c1)N1CCN(C(=S)Nc2ccccc2F)CC1 | -10 | 9 | 1 | -16 | 9
O=S(=O)(c1ccc(Cl)cc1)N1CCC2(CC1)CO2 | 5 | 11 | -6 | -1 | 28*
O=C(C1CCCN1C(=O)c1cccs1)N1CCN(S(=O)(=O)c2ccc(F)cc2)CC1 (stereo not drawn) | -12 | 11 | -3 | 2 | 29*
COC(=O)[C@]12C[C@H](CC(=O)N3CCOCC3)C(=O)N(Cc3ccco3)C1=C[C@H](C(C)(C)C)O[C@@H]2C | / | / | / | 4 | /
CC(C)C(=O)Nc1csc(C(F)(F)F)c1-c1ccccc1 | 8 | 0 | 1 | 9 | 27*
CCCCC1=CC2=C(c3ccco3)C(=O)C(C)(OC(=O)c3ccc(OC)cc3)C(=O)C2=CN1C1CCCC1 (stereo not drawn) | 23 | / | / | / | /
CCOC(=O)c1c2c3c(cccc3[nH]c1=O)C(=O)c1ccccc1-2 | 17 | 7 | 13 | -1 | 4
O=C(Nc1ccc2ccccc2c1)C1CC2CCC1C2 (stereo not drawn) | / | / | / | -2 | /
CCCCCCn1c(-c2ccc(Cl)cc2Cl)csc1=Nc1ccccc1 | / | / | / | 2 | /
COC(=O)[C@]12C[C@H](CC(=O)NCCc3ccccc3OC)C(=O)N(CCC3=CCCCC3)C1=C[C@H](COCc1ccccc1)O[C@@H]2C | / | / | / | -2 | /
C[C@H]1CN([C@@H](C)CO)C(=O)Cc2cc(NC(=O)CCC(F)(F)F)ccc2O[C@H]1CN(C)Cc1ccc(C(F)(F)F)cc1 | 25 | 10 | -2 | -13 | 1
COC(=O)C1CCC(CNC(=O)C(Cc2ccc3c(c2)OCO3)NC(C)=O)CC1 (stereo not drawn) | / | / | / | -9 | /
Cc1ccc(S(=O)(=O)NC(Cc2ccccc2)C(=O)NN)cc1 (stereo not drawn) | -3 | 12 | 2 | -14 | 9
CC(C)(C)NC(=O)NC(=O)CSc1ccc(S(=O)(=O)N2CCCCC2)cn1 | 23 | 2 | 9 | -12 | 27*
CC1=C(Nc2ccc(C(=O)O)cc2)C(=O)c2ccccc2C1=O | 18 | 13 | 1 | 1 | 6
Cc1c2cc(O)c(=O)cc-2oc2cc(O)c(O)cc12 | 38 | 89* | 96* | 46* | 85*
COc1ccc(-c2cc(OC(=O)c3ccc(F)cc3)c3c(C)oc(C)c3c(=O)c2)cc1 | 8 | / | / | / | /
CCCCCCC(=O)O | 5 | 10 | -1 | 0 | 1
O=C(O)c1cc([N+](=O)[O-])ccc1NCc1ccccc1 | 3 | 3 | 3 | 1 | 13
CNc1nc(NCCOC23CC4CC(CC(C4)C2)C3)nc(OCC(F)(F)F)n1 | 24 | 3 | 6 | 2 | 31*
SMILES | Apaf-1 inh | PAFAH1B3 FP inh | PAFAH2 inh | TDP2 inh | PAFAH1B2 inh
O=C(O)c1ccc(CN2C(=O)c3cccc4c([N+](=O)[O-])ccc(c34)C2=O)cc1 | / | 31* | 16 | / | 18
COc1ccc(CCNCC(=O)Nc2ccc(C)c(Br)c2)cc1OC | 6 | 9 | -3 | 13 | 1
Cc1ccc(C)c(NC(=S)Nc2cccc3cnccc23)c1 | 96* | 13 | 0 | 7 | 5
COc1cc(C=O)ccc1OCCSc1ccc(Cl)cc1 | 18 | 1 | 1 | -14 | 56*
O=[N+]([O-])c1cc(Cl)cc(/C=N/NC(=S)Nc2ccc(S(=O)(=O)N3CCOCC3)cc2)c1O | 6 | 23 | 42* | -1 | 37*
O=C1[C@@H](CCc2ccccc2)[C@@H]2c3ccccc3C=NN2[C@@H]2c3ccccc3C=NN12 | / | / | / | 4 | /
COCCN1C(=O)Cc2c1nc(N)c1c(N)nc(N3CCN(c4ccc(F)cc4)CC3)c(C#N)c21 | 10 | 8 | -5 | 13 | 2
Nn1c(SCC(=O)N2CCOCC2)nnc1-c1cc(-c2ccc(F)cc2)n[nH]1 | / | / | / | -11 | /
Cc1ccc(S(=O)(=O)N2[C@@H](c3ccc(Br)cc3)C(C(=O)O)=CC[C@H]2c2ccc3c(c2)OCO3)cc1 | -7 | 7 | -2 | -9 | 72*
O=C(OCCN1CCN(C2CN(Cc3cn(Cc4ccccc4F)nn3)S(=O)(=O)C2)CC1)c1cc2ccccc2o1 (stereo not drawn) | / | / | / | -1 | /
CC(=NNC(=O)c1ccc(NS(=O)(=O)c2ccc(Br)cc2)cc1)c1cccnc1 | -5 | 4 | -1 | 7 | 29*
CCN(CC)S(=O)(=O)c1ccc(Cl)c(NC(=O)COC(=O)c2ccc(O)cc2)c1 | 1 | 3 | 73* | -15 | 1
N#Cc1c(SCC(N)=O)nsc1SCc1ccc(Cl)cc1 | 2 | 6 | -3 | -9 | 30*
CCN(C(=O)C1CCN(c2ncccn2)CC1)c1ccccc1 | / | / | / | 9 | /
CCCCn1c(NC(=O)c2ccc(F)cc2)c(C#N)c2nc3ccccc3nc21 | 95* | / | / | / | /
Cc1cccc(NCc2cccc3ccccc23)n1 | 13 | -3 | 3 | 10 | 4
O=C(CCCn1c(=O)oc2ccccc21)NC1CCCCCC1 | 2 | / | / | / | /
CCN(CC)S(=O)(=O)c1ccc(/C=C/C(=O)OCC(=O)NCc2ccco2)cc1 | 2 | -6 | 75* | 0 | 9
O=C(Oc1cc2oc(=O)cc(-c3ccccc3)c2cc1Cl)C1CCCCC1 | 1 | 5 | -1 | 2 | 47*
CC(COc1ccc(Cl)cc1)CN1CCC(C(O)(c2ccccc2)c2ccccc2)CC1 (stereo not drawn) | / | / | / | 0 | /
CN(C)S(=O)(=O)c1cccc(NC(=O)COC(=O)c2ccc(Br)o2)c1 | -7 | 5 | 18 | 12 | 6
CCn1cc(C(=O)N[C@H](C(=O)NCCO)C(C)C)c(=O)c2cc3c(cc21)OCO3 | -1 | 4 | -3 | 0 | -6
O=C(COc1ccc(Br)cc1)NC(=S)Nc1ccccc1N1CCOCC1 | 19 | 9 | -10 | 2 | 26*
CCOC(=O)N1CCC(N2CCN(S(=O)(=O)c3ccc(Cl)cc3)CC2)CC1 | -4 | 0 | 5 | 9 | 29*
Cc1ccc(N=Cc2cccc(O)c2O)c(C)c1 | 93* | 17 | 9 | 11 | 10
O=C(O)CC(C(=O)O)N1C(=O)/C(=C/c2ccc(-c3nc4ccccc4s3)o2)SC1=S (stereo not drawn) | 38 | 18 | 34* | 13 | 7
CC1CCN(S(=O)(=O)c2cccc(C(N)=O)c2)CC1 | -2 | 0 | 2 | -4 | 26*

Source: PubChem
